In brackets after ≈: the same amount, converted by molar mass. Activity calls are given as the source filed them. The calls are words filed in the database; no cut-off is given here.
Key:
[1] = test system: Streptococcus sanguinis; test: Antibacterial activity against Streptococcus sanguinis ATCC 10556 after 48 hrs by broth microdilution method; format: functional; conditions: ATCC 10556, 48 h
[2] = test system: Streptococcus sanguinis; test: Antibacterial activity against Streptococcus sanguinis ATCC 10556 after 24 hrs by broth microdilution method; conditions: ATCC 10556, 24 h
[3] = test system: Fusobacterium nucleatum; test: Antibacterial activity against Fusobacterium nucleatum ATCC 10953 after 48 hrs by broth microdilution method; format: functional; conditions: ATCC 10953, 48 h
How it was run: (§1)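 Broth microdilution MIC for obligate anaerobes, run in their growth media (Wilkins–Chalgren for F. nucleatum and P. intermedia; supplemented Todd Hewitt broth for P. gingivalis). Inoculum suspended in Brucella broth, final 5 × 10^6 cfu/ml. Twofold dilutions, final 0.12–128 µg/ml. Incubated anaerobically (90% N2/5% H2/5% CO2) at 37 °C for 48 h; MIC is the lowest concentration without turbidity.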

[4] = test system: Prevotella intermedia; test: Antibacterial activity against Prevotella intermedia ATCC 25611 after 48 hrs by broth microdilution method; format: functional; conditions: ATCC 25611, 48 h; how it was run: as §1
[5] = test system: Porphyromonas gingivalis; test: Antibacterial activity against Porphyromonas gingivalis ATCC 33277 after 48 hrs by broth microdilution method; format: functional; conditions: ATCC 33277, 48 h; how it was run: as §1
[6] = test system: Streptococcus mutans; test: Antibacterial activity against Streptococcus mutans ATCC 25175 assessed as inhibition of biofilm formation after 18 hrs; format: functional
How it was run: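 Single-species S. mutans biofilm grown in flat-bottom polystyrene wells, BHI with 2% sucrose, 6 × 10^7 cfu/ml final, compound twofold 0.12–128 µg/ml, 18 h at 37 °C in 5% CO2. Wells rinsed with PBS pH 7.2, methanol-fixed, stained with 0.1% crystal violet, eluted in 95% ethanol, A595 read. % inhibition relative to untreated control; MBIC50 is the lowest concentration giving ≥50% inhibition.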

[7] = test system: Actinomyces viscosus; test: Antibacterial activity against Actinomyces viscosus ATCC 15987 after 24 hrs by broth microdilution method; conditions: ATCC 15987, 24 h
[8] = test system: Streptococcus mutans; test: Antibacterial activity against Streptococcus mutans ATCC 25175 after 24 hrs by broth microdilution method; conditions: ATCC 25175, 24 h
[9] = test system: Actinomyces viscosus; test: Antibacterial activity against Actinomyces viscosus ATCC 15987 after 48 hrs by broth microdilution method; format: functional; conditions: ATCC 15987, 48 h
[10] = test system: Streptococcus mutans; test: Antibacterial activity against Streptococcus mutans ATCC 25175 after 48 hrs by broth microdilution method; format: functional; conditions: ATCC 25175, 48 h
[11] = test system: Streptococcus mutans; test: Antibacterial activity against Streptococcus mutans ATCC 25175 assessed as 280 nm absorbing material release at 2 time MIC after 60 mins by spectrophotometric analysis; format: functional, organism-based
How it was run: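 S. mutans prepared in 50 mmol/l phosphate pH 7.1 (~1 × 10^9 cfu/ml) was exposed to compound at 2 × MIC for 60 min at 37 °C. Supernatant taken after centrifugation (10,000 g, 10 min) and read at A280. Release is expressed as % of a total-release control made by lysozyme treatment (100 µg/ml, 60 min, 37 °C) plus sonication.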

[12] = test system: Streptococcus mutans; test: Antibacterial activity against Streptococcus mutans ATCC 25175 assessed as decrease in cell viability at 2 time MIC after 60 mins by serial dilution method relative to control; format: functional
How it was run: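 S. mutans suspension from an 18 h culture (~1 × 10^9 cfu/ml) diluted 1:20 into phosphate buffer containing compound at 2 × MIC. Incubated 60 min at 37 °C, then serially diluted in saline and plated on BHI agar. Colonies counted after 48 h at 37 °C in 5% CO2; viability given as CFU/ml relative to untreated cells.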

[13] = test system: Streptococcus mutans; test: Antibacterial activity against Streptococcus mutans ATCC 25175 assessed as increase of cell membrane permeability at 2 time MIC after 60 mins propidium iodide staining by flow cytometry; format: functional, organism-based
How it was run: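 Overnight BHI culture of S. mutans washed into 50 mmol/l sodium phosphate pH 7.1 (~1 × 10^9 cfu/ml), diluted 1:20 into buffer with compound at 2 × MIC. Incubated 60 min at room temperature; aliquots diluted in buffer and stained with propidium iodide at 10 µg/ml final on ice. The percentage of PI-stained cells was measured by flow cytometry.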

MIC [2] | MIC [3] | MIC [4] | MIC [5] | MIC [7] | MIC [8] | Structure (SMILES) | MBC [1] | MBC [3] | MBC [4] | MBC [5] | MBIC50 [6] | MBC [9] | MBC [10] | Activity [11] | Activity [12] | Activity [13]
32 mg/L (≈ 118 µM) | 32 mg/L (≈ 118 µM) | 32 mg/L (≈ 118 µM) | 16 mg/L (≈ 59.2 µM) | 32 mg/L (≈ 118 µM) | 64 mg/L (≈ 237 µM) | C=C[C@@](C)(/C=C/c1ccc(O)cc1)CC/C=C(/C)C=O | 64 mg/L (≈ 237 µM) | 64 mg/L (≈ 237 µM) | 64 mg/L (≈ 237 µM) | 16 mg/L (≈ 59.2 µM) | – | 64 mg/L (≈ 237 µM) | 128 mg/L (≈ 473 µM) | – | – | –
2 mg/L (≈ 5.52 µM) | 16 mg/L (≈ 44.1 µM) | 2 mg/L (≈ 5.52 µM) | 1 mg/L (≈ 2.76 µM) | 2 mg/L (≈ 5.52 µM) | 4 mg/L (≈ 11 µM) | COc1ccccc1/C=C/[C@@](C)(/C=C/c1ccc(O)cc1)CCC=C(C)C | 4 mg/L (≈ 11 µM) | 32 mg/L (≈ 88.3 µM) | 4 mg/L (≈ 11 µM) | 2 mg/L (≈ 5.52 µM) | 8 µg/mL | 4 mg/L (≈ 11 µM) | 8 mg/L (≈ 22.1 µM) | – | – | –
1 mg/L (≈ 3.81 µM) | > 128 mg/L | 2 mg/L (≈ 7.62 µM) | 1 mg/L (≈ 3.81 µM) | 2 mg/L (≈ 7.62 µM) | 2 mg/L (≈ 7.62 µM) | CC[C@](C)(CCCC(C)C)CCc1ccc(O)cc1 | 2 mg/L (≈ 7.62 µM) | > 128 mg/L | 4 mg/L (≈ 15.2 µM) | 2 mg/L (≈ 7.62 µM) | 4 µg/mL | 4 mg/L (≈ 15.2 µM) | 4 mg/L (≈ 15.2 µM) | – | – | –

Further lines, the compound ahead of its results:

Structure (SMILES) | MIC [2] | MIC [3] | MIC [4] | MIC [5] | MIC [7] | MIC [8] | MBC [1] | MBC [3] | MBC [4] | MBC [5] | MBIC50 [6] | MBC [9] | MBC [10] | Activity [11] | Activity [12] | Activity [13]
COc1ccc(/C=C/[C@@](C)(/C=C/c2ccc(O)cc2)CCC=C(C)C)cc1CO | 4 mg/L (≈ 10.2 µM) | > 128 mg/L | 2 mg/L (≈ 5.1 µM) | 2 mg/L (≈ 5.1 µM) | 4 mg/L (≈ 10.2 µM) | 4 mg/L (≈ 10.2 µM) | 8 mg/L (≈ 20.4 µM) | > 128 mg/L | 4 mg/L (≈ 10.2 µM) | 4 mg/L (≈ 10.2 µM) | 8 µg/mL | 8 mg/L (≈ 20.4 µM) | 4 mg/L (≈ 10.2 µM) | – | – | –
CC(C)=CCC[C@@](C)(/C=C/c1ccc(N)cc1)/C=C/c1ccc(O)cc1 | 2 mg/L (≈ 5.76 µM) | > 128 mg/L | 2 mg/L (≈ 5.76 µM) | 1 mg/L (≈ 2.88 µM) | 2 mg/L (≈ 5.76 µM) | 2 mg/L (≈ 5.76 µM) | 4 mg/L (≈ 11.5 µM) | > 128 mg/L | 4 mg/L (≈ 11.5 µM) | 2 mg/L (≈ 5.76 µM) | – | 2 mg/L (≈ 5.76 µM) | 4 mg/L (≈ 11.5 µM) | – | – | –
C=C[C@@](C)(/C=C/c1ccc(OC(C)=O)cc1)CCC=C(C)C [ACETYLBAKUCHIOL] | 16 mg/L (≈ 53.6 µM) | > 128 mg/L | 64 mg/L (≈ 214 µM) | 8 mg/L (≈ 26.8 µM) | 32 mg/L (≈ 107 µM) | 128 mg/L (≈ 429 µM) | 16 mg/L (≈ 53.6 µM) | > 128 mg/L | 64 mg/L (≈ 214 µM) | 8 mg/L (≈ 26.8 µM) | – | 64 mg/L (≈ 214 µM) | > 128 mg/L | – | – | –
CC(C)=CCCC(C)(/C=C/c1ccc(O)cc1)/C=C/c1ccc(O)cc1 | 0.25 mg/L (≈ 0.717 µM) | > 128 mg/L | 0.25 mg/L (≈ 0.717 µM) | 0.25 mg/L (≈ 0.717 µM) | 0.5 mg/L (≈ 1.43 µM) | 0.5 mg/L (≈ 1.43 µM) | 1 mg/L (≈ 2.87 µM) | > 128 mg/L | 1 mg/L (≈ 2.87 µM) | 1 mg/L (≈ 2.87 µM) | 1 µg/mL | 1 mg/L (≈ 2.87 µM) | 1 mg/L (≈ 2.87 µM) | Active | >80% | Active
C=C[C@@](C)(/C=C/c1ccc(O)c(N)c1)CCC=C(C)C | 16 mg/L (≈ 59 µM) | 32 mg/L (≈ 118 µM) | 16 mg/L (≈ 59 µM) | 2 mg/L (≈ 7.37 µM) | 16 mg/L (≈ 59 µM) | 16 mg/L (≈ 59 µM) | 32 mg/L (≈ 118 µM) | 64 mg/L (≈ 236 µM) | 32 mg/L (≈ 118 µM) | 4 mg/L (≈ 14.7 µM) | – | 32 mg/L (≈ 118 µM) | 32 mg/L (≈ 118 µM) | – | – | –

Reference: ChEMBL document CHEMBL1177882, “Novel bisstyryl derivatives of bakuchiol: targeting oral cavity pathogens” (2010)
